Several values for one entry are separate records, joined by “and”; a condition that tells them apart may be missing. Equal values may be shown once.
How the values were obtained:
[1] = partition coefficient with the use of 1-octanol / water solvent system; format: physicochemical
Outline: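 4 mL of 10 mM aqueous compound was stirred vigorously with 2 mL 1-octanol for 5 min at 25 °C. The aqueous layer was analysed by ³¹P NMR, and signal intensity (peak height × width at half-height) gave concentrations in each phase. P = [octanol]/[water].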

Mus musculus [2] = assay: Percentage increase in life span when the compound was administered intraperitoneally at dose of 20 mg/Kg in P388 leukemia in CDF1 mice was determined; format: functional; conditions: P388, ip
Outline: (§1)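 CD2F1 male mice, 19–22 g, in groups of six, inoculated ip with 10⁶ P388 cells on day 0. Dosed ip once daily for 9 days from day 1, in saline, or for linear polyethers in aqueous 2% Tween 80. Deaths and survivors were recorded to 30 days, some to 60. T/C is mean survival, treated vs tumour-bearing control. %ILS = [(T−C)/C]×100. Average day-5 weight change was taken as toxicity.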

Mus musculus [3] = assay: Percentage increase in life span when the compound was administered intraperitoneally at dose of 60 mg/Kg in P388 leukemia in CDF1 mice was determined; format: functional; conditions: P388, ip; outline: as §1
Mus musculus [4] = assay: Anticancer activity against P388 leukemia in CD2F1 male mice by 60 mg/kg/day.; format: functional; outline: as §1
Mus musculus [5] = assay: Anticancer activity against P388 leukemia in CD2F1 male mice expressed as Average % weight change on day 5 as a measure of toxicity was reported at a dose of 60 mg/kg/day.; format: functional; outline: as §1
Mus musculus [6] = assay: Compound was evaluated for the anticancer activity against P388 leukemia in CD2F1 male mice at a dose of 60 mg/kg/after 30 days; 0/6; format: functional; outline: as §1
Mus musculus [7] = assay: Compound was evaluated for the anticancer activity against P388 leukemia in CD2F1 male mice at a dose of 20 mg/kg/after 30 days; 0/6; format: functional
Mus musculus [8] = assay: Anticancer activity against P388 leukemia in CD2F1 male mice expressed as Average % weight change on day 5 as a measure of toxicity was reported at a dose of 20 mg/kg/day.; format: functional; outline: as §1

CCOCCOCCOP(=O)(N1CC1(C)C)N1CC1(C)C (stereo unspecified)
Partition coefficient [1]: 1.65 | ILS at 20 mg/kg (Mus musculus [2]): 28% | ILS at 60 mg/kg (Mus musculus [3]): 88% | T/C (Mus musculus [4]): 188% and 88% | Weight change (Mus musculus [5]): 5.5% | Survivors (Mus musculus [6]): 0 | Survivors (Mus musculus [7]): 0 | Weight change (Mus musculus [8]): 1.5%

CCOCCOCCOP(=O)(N1CC1)N1CC1
Partition coefficient [1]: 1.25 | ILS at 20 mg/kg (Mus musculus [2]): 40% | ILS at 60 mg/kg (Mus musculus [3]): 131% | T/C (Mus musculus [4]): 231% and 131% | Weight change (Mus musculus [5]): 4.5% | Survivors (Mus musculus [6]): 0 | Survivors (Mus musculus [7]): 0 | Weight change (Mus musculus [8]): 2.8%

CCOCCOCCOP(=S)(N1CC1)N1CC1
Partition coefficient [1]: 2.4 | ILS at 20 mg/kg (Mus musculus [2]): 24% | ILS at 60 mg/kg (Mus musculus [3]): 77% | T/C (Mus musculus [4]): 177% and 77% | Weight change (Mus musculus [5]): 1.4% | Survivors (Mus musculus [6]): 0 | Survivors (Mus musculus [7]): 0 | Weight change (Mus musculus [8]): 2.6%

CCOCCOCCOP(=S)(N1CC1(C)C)N1CC1(C)C (stereo unspecified)
Partition coefficient [1]: 2.95 | ILS at 20 mg/kg (Mus musculus [2]): 19% | ILS at 60 mg/kg (Mus musculus [3]): 42% | Weight change (Mus musculus [5]): 1.4% | Survivors (Mus musculus [6]): 0 | Survivors (Mus musculus [7]): 0 | Weight change (Mus musculus [8]): 1.6%

O=P(N1CCOCCOCCOCCOCCOCC1)(N1CC1)N1CC1
Partition coefficient [1]: 0.044 | ILS at 20 mg/kg (Mus musculus [2]): 47% | ILS at 60 mg/kg (Mus musculus [3]): 88% | T/C (Mus musculus [4]): 188% and 88% | Weight change (Mus musculus [5]): 0.5% | Survivors (Mus musculus [6]): 0 | Survivors (Mus musculus [7]): 0 | Weight change (Mus musculus [8]): 7.6%

S=P(N1CCOCCOCCOCCOCCOCC1)(N1CC1)N1CC1
Partition coefficient [1]: 5.6 | ILS at 20 mg/kg (Mus musculus [2]): 2% | ILS at 60 mg/kg (Mus musculus [3]): 20% | Weight change (Mus musculus [5]): 12.3% | Survivors (Mus musculus [6]): 0 | Survivors (Mus musculus [7]): 0 | Weight change (Mus musculus [8]): 10.6%

Reference: ChEMBL document CHEMBL1123312, “In the search for new anticancer drugs. 17. Linear and cyclic polyether analogues of N,N:N',N':N'',N''-tri-1,2-ethanediylphosphoric triamide and N,N:N',N':N'',N''-tri-1,2-ethanediylphosphorothioic triamide” (J Med Chem, 1986)
